Series [1] can be described thus: Stability in mouse liver microsomes assessed as parent compound remaining at 1 uM measured after 60 mins in absence of NADPH by LC-MS/MS analysis. Type of series: ADME, Microsome. The settings on record: for remaining at 1 h, 1 µM: liver microsomes, read-out: Stability. The method, boiled down: (§1)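 Cofactor-free control for cofactor-independent degradation. Mouse or human liver microsomes at 0.2 mg/mL, 1 μM compound (final), 100 mM potassium phosphate at pH 7.4, no NADPH regenerating system. Adding microsomes started the reaction; run in triplicate. Sampled at 60 min and quenched with three volumes of ice-cold acetonitrile spiked with internal standard.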

A short description of series [2]: Stability in human liver microsomes assessed as parent compound remaining at 1 uM measured after 60 mins in absence of NADPH by LC-MS/MS analysis. The conditions noted are these: for remaining at 1 h, 1 µM: liver microsomes, read-out: Stability. Type of series: ADME, Microsome. The method, boiled down: as §1
(Liver microsomes are vesicles of endoplasmic reticulum, rich in cytochrome P450 enzymes.)

For `COc1cc(-c2c(C)nc3c(N4CC[C@@H](NC(C)=O)C4)cc(C)nn23)ccc1F`, the remaining at 1 h, 1 µM in series [1] and in series [2] was > 95% throughout.
For `COc1ccc(-c2c(C)nc3c(N4CC[C@H](O)C4)cc(C)nn23)cc1OC`, the remaining at 1 h, 1 µM in series [1] and in series [2] was > 95% in each case.
Consider `COc1ccc(-c2c(C)nc3c(N4CC[C@@H](OC(C)=O)C4)cc(C)nn23)cc1OC`, for which the remaining at 1 h, 1 µM in series [1] and in series [2] was > 95% throughout.
For the molecule `COc1cc(-c2c(C)nc3c(N4CC[C@@H](NC(C)=O)C4)cc(C)nn23)cc(OC)c1OC`, the remaining at 1 h, 1 µM in series [1] and in series [2] was > 95% in each case.
For `COc1ccc(-c2c(C)nc3c(N4CCN(C(=O)OC(C)(C)C)C4)cc(C)nn23)cc1OC`, the remaining at 1 h, 1 µM in series [1] and in series [2] was > 95% each time.
As to `COc1ccc(-c2c(C)nc3c(N4CC[C@@H](NC(=O)NC(C)C)C4)cc(C)nn23)cc1OC`, the remaining at 1 h, 1 µM in series [1] and in series [2] was > 95% each time.
For `CC(=O)N[C@@H]1CCN(c2cc(C)nn3c(-c4ccco4)c(C)nc23)C1`, the remaining at 1 h, 1 µM in series [1] and in series [2] was > 95% in each case.
In the case of `CC(=O)N[C@@H]1CCN(c2cc(C)nn3c(-c4cccc(N5CCOCC5)c4)c(C)nc23)C1`, the remaining at 1 h, 1 µM in series [1] and in series [2] was > 95% each time.
With `COc1ccc(-c2c(C)nc3c(N4CC[C@@H](n5cc(-c6ccccc6)nn5)C4)cc(C)nn23)cc1OC`, the Stability entry in series [1] (microsomes, 1 h, 1 µM) is “Unstable”; in series [2] (microsomes, 1 h, 1 µM) it was “Unstable”.
As to `COc1ccc(-c2c(C)nc3c(N4CC[C@@H](NC(=O)Cc5ccccc5)C4)cc(C)nn23)cc1OC`, the remaining at 1 h, 1 µM in series [1] and in series [2] was > 95% throughout.
As to `COc1ccc(-c2c(C)nc3c(N4CC[C@@H](NC(=O)COc5ccccc5)C4)cc(C)nn23)cc1OC`, the remaining at 1 h, 1 µM in series [1] and in series [2] was > 95% in each case.
With `COc1ccc(-c2c(C)nc3c(N4CC[C@@H](N)C4)cc(C)nn23)cc1OC`, the remaining at 1 h, 1 µM in series [1] and in series [2] was > 95% throughout.
As to `COc1ccc(-c2c(C)nc3c(N4CC[C@@H](O)C4)cc(C)nn23)cc1OC`, the remaining at 1 h, 1 µM in series [1] and in series [2] was > 95% in each case.
Turning to `CC(=O)N[C@@H]1CCN(c2cc(C)nn3c(-c4ccc5cc[nH]c5c4)c(C)nc23)C1`, the remaining at 1 h, 1 µM in series [1] and in series [2] was > 95% in each case.
With `COc1ccc(-c2c(C)nc3c(N4CC[C@@H](NC(=O)Oc5cccc(C)c5)C4)cc(C)nn23)cc1OC`, the remaining at 1 h, 1 µM in series [1] and in series [2] was > 95% throughout.
Turning to `COc1ccc(-c2c(C)nc3c(N4CCN(C(=O)OC(C)(C)C)CC4)cc(C)nn23)cc1OC`, the remaining at 1 h, 1 µM in series [1] and in series [2] was > 95% each time.
As to `CC(=O)N[C@@H]1CCN(c2cc(C)nn3c(-c4ccccc4)c(C)nc23)C1`, the remaining at 1 h, 1 µM in series [1] and in series [2] was > 95% throughout.
On to `COc1ccc(-c2c(C)nc3c(N4CC=CC4)cc(C)nn23)cc1OC`, for which the remaining at 1 h, 1 µM in series [1] and in series [2] was > 95% each time.
Take `COc1ccc(-c2c(C)nc3c(N4CCOCC4)cc(C)nn23)cc1OC`: the remaining at 1 h, 1 µM in series [1] and in series [2] was > 95% each time.
Take `COc1ccc(-c2c(C)nc3c(N4CCN(C(=O)C5CCCCC5)CC4)cc(C)nn23)cc1OC`: the remaining at 1 h, 1 µM in series [1] and in series [2] was > 95% throughout.
In the case of `COc1ccc(-c2c(C)nc3c(N4CC[C@@H](F)C4)cc(C)nn23)cc1OC`, the remaining at 1 h, 1 µM in series [1] and in series [2] was > 95% each time.
For the molecule `COc1ccc(-c2c(C)nc3c(N4CCN(C(C)=O)CC4)cc(C)nn23)cc1OC`, the remaining at 1 h, 1 µM in series [1] and in series [2] was > 95% throughout.
With `COc1ccc(-c2c(C)nc3c(N4CC[C@@H](NC(C)=O)C4)cc(C)nn23)cn1`, the remaining at 1 h, 1 µM in series [1] and in series [2] was > 95% in each case.

The values above are taken from ChEMBL document CHEMBL4613265, “Novel Human Neutral Sphingomyelinase 2 Inhibitors as Potential Therapeutics for Alzheimer's Disease” (J Med Chem, 2020).
